CHOP inh: blocks CHOP induction under ER stress; inhibition, % at 10 µM; 3.8% of 220,000 active; CHO-K1 CHOP-promoter luciferase, tunicamycin-induced, 15-18 h;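 active = compounds that reduced the stress-induced luciferase reporter signal by more than about 70% of percent inhibition, limit read from the data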
XBP1 UPR activ: activators of adaptive arm of unfolded protein response (XBP1); 0.33% of 330,000 active; CHO-XBP1 luciferase reporter, IRE1-XBP1 UPR activation, luminescence; percent of tunicamycin response, DMSO as zero; AID 463104; activation, % at 20 µM;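 active = versus positive control, 20 µM dose yields 30% or more activation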
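Material: CHO-XBP1 cells stably carrying IRE1-XBP1-driven luciferase reporter / Amount: 1000 cells per well / Compound: 20 µM, 1% DMSO / Times: 6 h treatment, 37 °C / Detection: luciferase luminescence / Measure: % activation of reporter signal versus tunicamycin and DMSO controls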
Jurkat NFkB inh: inhibitors of the PMA/ionomycin-induced NF-kB reporter in Jurkat cells. AID 435003. inhibition, % at 4 µM. PMA/ionomycin-induced NF-kB luciferase reporter, luminescence. 0.53% of 330,000 active; in the data active = inhibition above about 50%
CHOP UPR activ: apoptotic UPR (CHOP) activation; 0.34% of 330,000 active; activation, % at 10 µM; CHO-CHOP luciferase reporter, luminescence; percent of tunicamycin response over DMSO baseline;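 active = at 10 µM dose, activation of 40% or more, normalized to positive control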
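System: CHO-CHOP luciferase reporter cell line | Buffer or medium: F12 medium containing 10% fetal bovine serum | Doses: One dose, 10 µM in 0.5% DMSO | Times: 6 h compound exposure at 37 °C after overnight seeding | Signal: Luciferase luminescence | Read-out: % activation vs tunicamycin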
697 NFkB inh: inhibitors of the PMA/ionomycin-induced NF-kB reporter in 697 B cells; 697 B-cell NF-kB luciferase reporter, 16 h; 0.33% of 330,000 active; inhibition, % at 4 µM; AID 435022; in the data active = inhibition above about 35%
Hits are given with their value; . = inactive; / = no result given. Only a selection was taken, and hits are over-represented in it overall.

SMILES	CHOP inh	XBP1 UPR activ	Jurkat NFkB inh	CHOP UPR activ	697 NFkB inh
O=[N+]([O-])c1ccccc1S(=O)(=O)Nc1cccc(S(=O)(=O)N2CCCC2)c1	/	.	.	.	.
COc1cc2c(cc1NC(=S)NC(=O)c1c(OC)cccc1OC)oc1ccccc12	.	.	.	.	.
O=c1[nH]c(CSc2ncnc3sccc23)nc2cc(C(F)(F)F)ccc12	88.7	.	.	.	.
CC(=O)N(C(C)=O)N1C(=O)/C(=C/c2ccc(Cl)cc2)SC1=S	91	.	.	.	.
Cc1nn(-c2ccccc2)c2nc(-c3ccncc3)cc(C(=O)NCc3ccco3)c12	72	.	.	.	.
CCC1CSC(Nc2ccc(C(=O)/C=C/c3ccc(Br)cc3)cc2)=N1 (centres undefined)	89	.	.	.	.
CCN(CC)S(=O)(=O)c1cccc(C(=O)NCC2(N3CCOCC3)CCCCC2)c1	/	.	.	.	.
COc1nc(Nc2ccc([N+](=O)[O-])cc2)nc(NC2CCCCC2)n1	82	.	.	.	.
CCCc1cc(=O)oc2cc(OCC(=O)NCCc3ccc(S(N)(=O)=O)cc3)ccc12	/	.	.	.	.
COC(=O)c1ccccc1S(=O)(=O)NNC(=O)C12CC3CC(CC(C3)C1)C2	/	.	.	.	.
O=C(CSc1ccc(Cl)cc1)Nc1cccc(-c2nc3ncccc3o2)c1	73	.	.	.	.
CN(Cc1ccccc1)Cc1nc2c(c(=O)n(C)c(=O)n2C)n1CCCc1ccccc1	77	.	.	.	.
COc1ccc(OC)c(/C=N/N(C)c2ccccc2)c1	72	.	.	.	.
COc1ccc(-c2cc(C(F)(F)F)nc(N)n2)cc1	.	.	.	.	.
CCOC(=O)c1c(C)[nH]c(C(=O)CSc2ccc(Cl)cc2)c1C	70	.	.	.	.
Cc1oc2ccc(O)cc2c1C(=O)c1ccc(Cl)cc1	71	.	.	.	.
CCOC(=O)c1ccc(Oc2nc(N(C)C)nc(N(C)C)n2)cc1	71	.	.	.	.
CCCC(=O)Nc1ccc(C(=O)Nc2cc(C(F)(F)F)ccc2Cl)cc1	73.3	.	.	.	.
Cc1ccc(-c2nc(N)n(C(=O)Cc3ccccc3)n2)cc1	86.2	.	.	.	.
O=C(Nc1ccc2ccccc2c1)c1cccc([N+](=O)[O-])c1	/	.	.	.	.
O=C(c1cccc(C(F)(F)F)c1)C1CCCN(C(=O)/C=C/c2cnc[nH]2)C1 (centres undefined)	/	.	.	.	.
Cc1nc(SCC(C)C)[nH]c(=O)c1Cc1ccccc1	83	.	.	.	.
Cc1ccc(S(=O)(=O)N(CC(=O)Nc2ccc(Cl)c([N+](=O)[O-])c2)C2CCCCC2)cc1	73.3	.	.	.	.
CC(C)(C)NC(=O)CN1CCCN(C(=O)c2cccc(S(=O)(=O)N3CCc4ccccc43)c2)CC1	/	.	.	.	.
O=[N+]([O-])c1ccc(-c2ccc(/C=N/Nc3nc(N4CCCCC4)nc(N4CCCCC4)n3)o2)cc1	95	.	.	.	.
SMILES	CHOP inh	XBP1 UPR activ	Jurkat NFkB inh	CHOP UPR activ	697 NFkB inh
COc1ccc(/C=C/C(=O)Oc2cccc(/C=N/NC(=O)Cc3ccc(Br)cc3)c2)cc1	71	.	.	.	.
CC(CNC(=O)c1ccc(OC2CCN(Cc3ccccn3)CC2)cc1)Oc1cccnc1 (centres undefined)	/	.	.	.	.
CCC(C)Oc1cccc(C(=O)Nc2ccccc2N2CCOCC2)c1 (centres undefined)	75.3	.	.	.	.
COc1ccc(Cl)cc1NC(=O)CSc1nnc(COc2ccccc2)n1C	79.9	.	.	.	.
Cc1ccc(SC2=C(C(=O)O)CCCC2)cc1	/	.	.	.	.
CC1(C)CC2CC(C)(CN2S(=O)(=O)c2ccc(C(=O)Nc3cc(S(=O)(=O)N4CCOCC4)ccc3Cl)cc2)C1 (centres undefined)	.	.	.	.	.
COc1ccc(N2CCN(C(=O)c3cc4c(s3)-c3ccccc3OC4)CC2)cc1	/	.	.	.	.
Nc1cc(=O)[nH]n1C1CCCCC1	.	.	.	.	.
COc1ccc(-c2[nH]n(-c3ccc([N+](=O)[O-])cc3)c(=O)c2C=NCc2ccncc2)cc1	85	.	.	.	.
COc1cc(C=C(C(C)=O)C(C)=O)ccc1O	.	.	.	.	.
CCOC(=O)Cn1c(C(=O)OCC)cc2sccc21	.	.	.	.	.
Cc1ccccc1-c1cc(C(=O)Nc2sc(C)c(C)c2C(N)=O)c2ccccc2n1	75	.	.	.	.
COCCn1c(SCC(=O)NNC(=O)c2cc(Cl)ccc2OC)nnc1-c1ccncc1	/	.	.	.	.
CC1(CCc2ccccc2)NC(=O)N(CC(=O)Nc2c(F)cccc2F)C1=O (centres undefined)	/	.	.	.	.
COc1cc(S(=O)(=O)Nc2ccc(C)cc2)ccc1N=Cc1c(C)c(C#N)c(=O)n(C)c1O	74	.	.	.	.
Cc1ccc(OCCNC(=O)/C=C/c2ccc([N+](=O)[O-])cc2)cc1C	.	.	.	.	.
CC(OC(=O)CCN1C(=O)C2CC=CCC2C1=O)C(=O)c1ccc(F)cc1 (centres undefined)	/	.	.	.	.
Cc1sc(NC(=O)CN2CCOCC2)nc1-c1ccc2c(c1)CCN2S(=O)(=O)c1ccccc1	72	.	.	.	.
Cc1ccc(N=C2NC(=O)/C(=C/c3cn(C)c4ccccc34)S2)cc1C	76	/	/	/	/
Cc1ccc(S(=O)(=O)Nc2cc(=O)[nH]c(SCc3ccc(Cl)cc3)n2)cc1	86	/	/	/	/
Cc1sc2nc(CSc3ccccc3)nc(N3CCOCC3)c2c1C	71.9	.	.	.	.
O=C(CCn1c(=O)c2cccn2c2cccnc21)N1CCN(c2cccc(Cl)c2)CC1	/	.	.	.	.
Cc1ccc(NC(=O)CSc2nc3[nH]ncc3c(=O)[nH]2)cc1Cl	/	.	.	.	.
CCOC(=O)c1[nH]c2ccc(OCC)cc2c1NC(=O)CN1CCCC(C)C1 (centres undefined)	.	.	.	.	.
O=C(c1cc2c(s1)-c1ccccc1OC2)N1CCN(c2ccccc2)CC1	83	.	.	.	.
SMILES	CHOP inh	XBP1 UPR activ	Jurkat NFkB inh	CHOP UPR activ	697 NFkB inh
Cn1c(SCC(=O)Nc2ccccc2)nc2c([nH]c3ccccc32)c1=O	.	.	.	.	.
Cc1ccc(-n2c(C)nc3c(cnn3-c3ccc(F)cc3)c2=O)cc1	.	.	.	.	.
CCC(C)c1ccc(NC(=S)NCCn2cc(Br)cn2)cc1 (centres undefined)	71.5	.	.	.	.
O=c1[nH]nc(Cc2ccc(-c3cccc(Cl)c3)o2)c2ccccc12	71.6	.	.	.	.
Cc1nn(-c2ccccc2)c(N)c1Sc1ccc([N+](=O)[O-])cc1	.	.	.	.	.
O=c1cc(CSc2nnc(COc3cccc4ccccc34)o2)c2ccccc2[nH]1	.	.	.	.	.
CC1(C)CC(NC(=O)COc2ccc3c4c(c(=O)oc3c2)CCCC4)CC(C)(C)N1	/	.	.	.	.
